In ChEMBL document CHEMBL4052595, “Application of Residual Dipolar Couplings and Selective Quantitative NOE to Establish the Structures of Tetranortriterpenoids from Xylocarpus rumphii” (J Nat Prod, 2017):
The source made the active and inactive calls.

Legend:
Type in all cases: functional, cell-based
OVCAR-4 = experiment: Growth inhibition of human OVCAR4 cells at 10^-5 M incubated for 48 hrs by sulforhodamine B assay
Procedure, shortened: (§1)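 Run in the NCI59 one-dose cell-line screen, with each compound tested at a single concentration of 1 × 10−5 M.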

SK-MEL-2 = experiment: Growth inhibition of human SK-MEL-2 cells at 10^-5 M incubated for 48 hrs by sulforhodamine B assay; procedure, shortened: as §1
HCC 2998 = experiment: Growth inhibition of human HCC2998 cells at 10^-5 M incubated for 48 hrs by sulforhodamine B assay; procedure, shortened: as §1
SR = experiment: Growth inhibition of human SR cells at 10^-5 M incubated for 48 hrs by sulforhodamine B assay; procedure, shortened: as §1
PC-3 = experiment: Growth inhibition of human PC3 cells at 10^-5 M incubated for 48 hrs by sulforhodamine B assay; procedure, shortened: as §1
MCF7 = experiment: Growth inhibition of human MCF7 cells at 10^-5 M incubated for 48 hrs by sulforhodamine B assay; procedure, shortened: as §1
MDA-MB-435 = experiment: Growth inhibition of human MDA-MB-435 cells at 10^-5 M incubated for 48 hrs by sulforhodamine B assay; procedure, shortened: as §1
SF-295 = experiment: Growth inhibition of human SF295 cells at 10^-5 M incubated for 48 hrs by sulforhodamine B assay; procedure, shortened: as §1
T47D = experiment: Growth inhibition of human T47D cells at 10^-5 M incubated for 48 hrs by sulforhodamine B assay
Procedure, shortened: (§2)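 Tested at a single concentration of 1 × 10−5 M as part of the NCI59 cell-line one-dose screen.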

786-0 = experiment: Growth inhibition of human 786-0 cells at 10^-5 M incubated for 48 hrs by sulforhodamine B assay; procedure, shortened: as §1
HT-29 = experiment: Growth inhibition of human HT-29 cells at 10^-5 M incubated for 48 hrs by sulforhodamine B assay; procedure, shortened: as §1
HL-60(TB) = experiment: Growth inhibition of human HL-60(TB) cells at 10^-5 M incubated for 48 hrs by sulforhodamine B assay
Procedure, shortened: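 Run in the NCI59 cell-line one-dose screen, with each compound tested at a single concentration of 1 × 10−5 M.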

A549 = experiment: Growth inhibition of human A549/ATCC cells at 10^-5 M incubated for 48 hrs by sulforhodamine B assay; procedure, shortened: as §1
IGROV-1 = experiment: Growth inhibition of human IGROV1 cells at 10^-5 M incubated for 48 hrs by sulforhodamine B assay; procedure, shortened: as §1
KM12 = experiment: Growth inhibition of human KM12 cells at 10^-5 M incubated for 48 hrs by sulforhodamine B assay; procedure, shortened: as §1
EKVX = experiment: Growth inhibition of human EKVX cells at 10^-5 M incubated for 48 hrs by sulforhodamine B assay; procedure, shortened: as §1
NCI-H322M = experiment: Growth inhibition of human NCI-H322M cells at 10^-5 M incubated for 48 hrs by sulforhodamine B assay; procedure, shortened: as §1
MDA-MB-231 = experiment: Growth inhibition of human MDA-MB-231 cells at 10^-5 M incubated for 48 hrs by sulforhodamine B assay; procedure, shortened: as §1
TK-10 = experiment: Growth inhibition of human TK10 cells at 10^-5 M incubated for 48 hrs by sulforhodamine B assay; procedure, shortened: as §2
LOX IMVI = experiment: Growth inhibition of human LOXIMVI cells at 10^-5 M incubated for 48 hrs by sulforhodamine B assay; procedure, shortened: as §1
M14 = experiment: Growth inhibition of human M14 cells at 10^-5 M incubated for 48 hrs by sulforhodamine B assay; procedure, shortened: as §1
NCI-H460 = experiment: Growth inhibition of human NCI-H460 cells at 10^-5 M incubated for 48 hrs by sulforhodamine B assay; procedure, shortened: as §1
COLO 205 = experiment: Growth inhibition of human COLO205 cells at 10^-5 M incubated for 48 hrs by sulforhodamine B assay; procedure, shortened: as §1
BT-549 = experiment: Growth inhibition of human BT549 cells at 10^-5 M incubated for 48 hrs by sulforhodamine B assay; procedure, shortened: as §1
SF-539 = experiment: Growth inhibition of human SF539 cells at 10^-5 M incubated for 48 hrs by sulforhodamine B assay; procedure, shortened: as §1
SNB-19 = experiment: Growth inhibition of human SNB19 cells at 10^-5 M incubated for 48 hrs by sulforhodamine B assay; procedure, shortened: as §1
SN12C = experiment: Growth inhibition of human SN12C cells at 10^-5 M incubated for 48 hrs by sulforhodamine B assay; procedure, shortened: as §1
SK-MEL-5 = experiment: Growth inhibition of human SK-MEL-5 cells at 10^-5 M incubated for 48 hrs by sulforhodamine B assay; procedure, shortened: as §1
OVCAR-5 = experiment: Growth inhibition of human OVCAR5 cells at 10^-5 M incubated for 48 hrs by sulforhodamine B assay; procedure, shortened: as §1
SF-268 = experiment: Growth inhibition of human SF268 cells at 10^-5 M incubated for 48 hrs by sulforhodamine B assay; procedure, shortened: as §1
UACC-62 = experiment: Growth inhibition of human UACC62 cells at 10^-5 M incubated for 48 hrs by sulforhodamine B assay; procedure, shortened: as §2
SNB-75 = experiment: Growth inhibition of human SNB75 cells at 10^-5 M incubated for 48 hrs by sulforhodamine B assay; procedure, shortened: as §1
SK-MEL-28 = experiment: Growth inhibition of human SK-MEL-28 cells at 10^-5 M incubated for 48 hrs by sulforhodamine B assay; procedure, shortened: as §1
RXF 393 = experiment: Growth inhibition of human RXF393 cells at 10^-5 M incubated for 48 hrs by sulforhodamine B assay; procedure, shortened: as §1
HOP-62 = experiment: Growth inhibition of human HOP62 cells at 10^-5 M incubated for 48 hrs by sulforhodamine B assay; procedure, shortened: as §1
UACC-257 = experiment: Growth inhibition of human UACC257 cells at 10^-5 M incubated for 48 hrs by sulforhodamine B assay; procedure, shortened: as §2
K562 = experiment: Growth inhibition of human K562 cells at 10^-5 M incubated for 48 hrs by sulforhodamine B assay; procedure, shortened: as §1
Hs-578T = experiment: Growth inhibition of human Hs 578T cells at 10^-5 M incubated for 48 hrs by sulforhodamine B assay; procedure, shortened: as §1
DU-145 = experiment: Growth inhibition of human DU145 cells at 10^-5 M incubated for 48 hrs by sulforhodamine B assay; procedure, shortened: as §1
OVCAR-3 = experiment: Growth inhibition of human OVCAR3 cells at 10^-5 M incubated for 48 hrs by sulforhodamine B assay; procedure, shortened: as §1
SW-620 = experiment: Growth inhibition of human SW620 cells at 10^-5 M incubated for 48 hrs by sulforhodamine B assay; procedure, shortened: as §2
SK-OV-3 = experiment: Growth inhibition of human SKOV3 cells at 10^-5 M incubated for 48 hrs by sulforhodamine B assay; procedure, shortened: as §1
UO-31 = experiment: Growth inhibition of human UO31 cells at 10^-5 M incubated for 48 hrs by sulforhodamine B assay; procedure, shortened: as §2
RPMI-8226 = experiment: Growth inhibition of human RPMI8226 cells at 10^-5 M incubated for 48 hrs by sulforhodamine B assay; procedure, shortened: as §1
HCT-15 = experiment: Growth inhibition of human HCT15 cells at 10^-5 M incubated for 48 hrs by sulforhodamine B assay; procedure, shortened: as §1
NCI-H522 = experiment: Growth inhibition of human NCI-H522 cells at 10^-5 M incubated for 48 hrs by sulforhodamine B assay; procedure, shortened: as §1
NCI-H226 = experiment: Growth inhibition of human NCI-H226 cells at 10^-5 M incubated for 48 hrs by sulforhodamine B assay; procedure, shortened: as §1
NCI-H23 = experiment: Growth inhibition of human NCI-H23 cells at 10^-5 M incubated for 48 hrs by sulforhodamine B assay; procedure, shortened: as §1
MOLT-4 = experiment: Growth inhibition of human MOLT4 cells at 10^-5 M incubated for 48 hrs by sulforhodamine B assay; procedure, shortened: as §1
OVCAR-8 = experiment: Growth inhibition of human OVCAR8 cells at 10^-5 M incubated for 48 hrs by sulforhodamine B assay; procedure, shortened: as §1
HOP-92 = experiment: Growth inhibition of human HOP92 cells at 10^-5 M incubated for 48 hrs by sulforhodamine B assay; procedure, shortened: as §1
NCI/ADR-RES = experiment: Growth inhibition of human NCI/ADR-RES cells at 10^-5 M incubated for 48 hrs by sulforhodamine B assay; procedure, shortened: as §1
CAKI-1 = experiment: Growth inhibition of human Caki1 cells at 10^-5 M incubated for 48 hrs by sulforhodamine B assay; procedure, shortened: as §1
U-251 = experiment: Growth inhibition of human U251 cells at 10^-5 M incubated for 48 hrs by sulforhodamine B assay; procedure, shortened: as §2
ACHN = experiment: Growth inhibition of human ACHN cells at 10^-5 M incubated for 48 hrs by sulforhodamine B assay; procedure, shortened: as §1
CCRF-CEM = experiment: Growth inhibition of human CCRF-CEM cells at 10^-5 M incubated for 48 hrs by sulforhodamine B assay; procedure, shortened: as §1
A498 = experiment: Growth inhibition of human A498 cells at 10^-5 M incubated for 48 hrs by sulforhodamine B assay; procedure, shortened: as §1
HCT-116 = experiment: Growth inhibition of human HCT116 cells at 10^-5 M incubated for 48 hrs by sulforhodamine B assay; procedure, shortened: as §1

Measured: growth inhibition (GI)

COC(=O)C[C@H]1C(C)(C)[C@H](OC(=O)C(C)C)[C@@H]2[C@@H](OC(=O)C(C)C)[C@@]34O[C@]2(O)[C@]1(C)[C@H]3CC[C@]1(C)[C@H]4CC(=O)O[C@H]1c1ccoc1
inactive: all assays above
